This is an account of results in ChEMBL document CHEMBL1140938, “Structural requirements for a lipoamino acid in modulating the anticonvulsant activities of systemically active galanin analogues” (J Med Chem, 2009).

pKi: −log10 of the molar value.

Series [1] in a line: Lipophilicity, log D by HPLC method. The format is physicochemical. The essentials:
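HPLC retention times were measured on a linear gradient of 20% to 100% buffer B (0.1% TFA in 90% aqueous acetonitrile; A was 0.1% TFA in water) over 40 min. Five analogs were calibrated by shake flask: 400 µg peptide in 1 mL PBS shaken with an equal volume of water-saturated octanol for 24 h, aqueous phase quantified by HPLC. LogD was calculated from the linear correlation with retention time.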

For series [2], the target named is T1, Galanin receptor type 1 (Homo sapiens, UniProt P47211).
T1 sequence (P47211 whole entry): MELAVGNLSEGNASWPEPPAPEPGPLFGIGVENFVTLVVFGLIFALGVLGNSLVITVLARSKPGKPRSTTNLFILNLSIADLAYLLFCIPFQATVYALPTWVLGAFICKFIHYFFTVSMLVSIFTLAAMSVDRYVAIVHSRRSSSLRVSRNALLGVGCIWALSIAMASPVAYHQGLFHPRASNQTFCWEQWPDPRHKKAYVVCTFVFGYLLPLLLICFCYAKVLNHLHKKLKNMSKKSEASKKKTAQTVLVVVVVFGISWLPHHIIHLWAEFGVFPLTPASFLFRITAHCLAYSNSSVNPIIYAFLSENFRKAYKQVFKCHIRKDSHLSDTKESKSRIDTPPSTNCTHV
The series is described as follows: Displacement of europium labeled galanin from human recombinant GalR1 receptor by time-resolved fluorescence binding assay. In a few lines:
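Competition binding on membranes from recombinant human GalR1 or GalR2 versus 2 nM europium-labeled galanin; 90 min incubation at room temperature, four washes (50 mM Tris-HCl pH 7.5, 5 mM MgCl2), enhancement solution 30 min at room temperature, time-resolved fluorescence read.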

For series [3], the target named is T2, Galanin receptor type 2 (Homo sapiens, UniProt O43603).
T2 sequence (O43603 whole entry): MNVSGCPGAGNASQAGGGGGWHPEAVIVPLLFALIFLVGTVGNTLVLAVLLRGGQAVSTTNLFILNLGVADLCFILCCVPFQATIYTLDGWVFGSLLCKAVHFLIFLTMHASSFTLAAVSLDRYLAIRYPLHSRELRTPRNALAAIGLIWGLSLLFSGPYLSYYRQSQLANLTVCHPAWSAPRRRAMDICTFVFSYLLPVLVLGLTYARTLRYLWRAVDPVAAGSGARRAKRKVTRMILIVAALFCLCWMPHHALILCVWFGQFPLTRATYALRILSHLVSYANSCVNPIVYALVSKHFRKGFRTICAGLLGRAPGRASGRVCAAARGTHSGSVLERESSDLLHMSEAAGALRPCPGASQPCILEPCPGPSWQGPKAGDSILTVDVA
The series is described as follows: Displacement of europium labeled galanin from human recombinant GalR2 receptor by time-resolved fluorescence binding assay. In a few lines: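 Competition binding on membranes from recombinant human GalR1 or GalR2 versus 2 nM europium-labeled galanin; 90 min incubation at room temperature, four washes (50 mM Tris-HCl pH 7.5, 5 mM MgCl2), enhancement solution 30 min at room temperature, time-resolved fluorescence read. Ki from nonlinear sigmoidal variable-slope fit, one-site reversible model, tracer Kd held at 4.3 nM.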

As a reminder, the logD is lipophilicity at a set pH, counting ionised and neutral species. Lower therefore signals lower lipophilicity. The molecule `CCCCCCCC(=O)NCCCC[C@H](NC(=O)[C@H](CCCCN)NC(=O)[C@H](CCCCN)NC(=O)[C@@H]1CCCN1C(=O)CNC(=O)[C@H](CC(C)C)NC(=O)[C@H](CC(C)C)NC(=O)[C@H](Cc1ccc(O)cc1)NC(=O)CNC(=O)[C@H](C)NC(=O)[C@H](CO)NC(=O)[C@H](CC(N)=O)NC(=O)[C@H](CC(C)C)NC(=O)[C@@H](NC(=O)[C@H](Cc1c[nH]c2ccccc12)OC(=O)CNC)[C@@H](C)O)C(=O)N[C@@H](CCCCN)C(N)=O` yielded a logD in series [1] of 0.78.

By pKi is commonly meant the negative decadic logarithm of the Ki, by convention in mol/L. As for `CCCCCCCC(=O)NCCCC[C@H](NC(=O)[C@H](CCCCN)NC(=O)[C@H](CCCCN)NC(=O)[C@@H]1CCCN1C(=O)CNC(=O)[C@H](CC(C)C)NC(=O)[C@H](CC(C)C)NC(=O)[C@H](Cc1ccc(O)cc1)NC(=O)CNC(=O)[C@H](C)NC(=O)[C@H](CO)NC(=O)[C@H](CC(N)=O)NC(=O)[C@H](CC(C)C)NC(=O)[C@@H](NC(=O)[C@H](Cc1c[nH]c2ccccc12)NC(=O)CNC)[C@@H](C)O)C(=O)N[C@@H](CCCCN)C(N)=O`, the pKi is 9.15 in series [2] and 7.83 in series [3].

`CCCCCCCCCCCCCCCCCC(=O)NCCCC[C@H](NC(=O)[C@H](CCCCN)NC(=O)[C@H](CCCCN)NC(=O)[C@@H]1CCCN1C(=O)CNC(=O)[C@H](CC(C)C)NC(=O)[C@H](CC(C)C)NC(=O)[C@H](Cc1ccc(O)cc1)NC(=O)CNC(=O)[C@H](C)NC(=O)[C@H](CO)NC(=O)[C@H](CC(N)=O)NC(=O)[C@H](CC(C)C)NC(=O)[C@@H](NC(=O)[C@H](Cc1c[nH]c2ccccc12)OC(=O)CNC)[C@@H](C)O)C(=O)N[C@@H](CCCCN)C(N)=O`: in series [1], the logD was determined as 1.35.

Consider `CNCC(=O)N[C@@H](Cc1c[nH]c2ccccc12)C(=O)N[C@H](C(=O)N[C@@H](CC(C)C)C(=O)N[C@@H](CC(N)=O)C(=O)N[C@@H](CO)C(=O)N[C@@H](C)C(=O)NCC(=O)N[C@@H](Cc1ccc(O)cc1)C(=O)N[C@@H](CC(C)C)C(=O)N[C@@H](CC(C)C)C(=O)NCC(=O)N1CCC[C@H]1C(=O)N[C@@H](CCCCN)C(=O)N[C@@H](CCCCN)C(=O)N[C@@H](CCCCNC(=O)COCCOCCOCCOCCOC)C(=O)N[C@@H](CCCCN)C(N)=O)[C@@H](C)O`, for which the pKi in series [2] was 9.30; in series [3] it was 7.69.

For `CCCCCCCCCCCCCC(=O)NCCCC[C@H](NC(=O)[C@H](CCCCN)NC(=O)[C@H](CCCCN)NC(=O)[C@@H]1CCCN1C(=O)CNC(=O)[C@H](CC(C)C)NC(=O)[C@H](CC(C)C)NC(=O)[C@H](Cc1ccc(O)cc1)NC(=O)CNC(=O)[C@H](C)NC(=O)[C@H](CO)NC(=O)[C@H](CC(N)=O)NC(=O)[C@H](CC(C)C)NC(=O)[C@@H](NC(=O)[C@H](Cc1c[nH]c2ccccc12)NC(=O)CNC)[C@@H](C)O)C(=O)N[C@@H](CCCCN)C(N)=O`, the pKi in series [2] is 8.59; in series [3], 7.74.

As to `CCCCCCCCCC(=O)NCCCC[C@H](NC(=O)[C@H](CCCCN)NC(=O)[C@H](CCCCN)NC(=O)[C@@H]1CCCN1C(=O)CNC(=O)[C@H](CC(C)C)NC(=O)[C@H](CC(C)C)NC(=O)[C@H](Cc1ccc(O)cc1)NC(=O)CNC(=O)[C@H](C)NC(=O)[C@H](CO)NC(=O)[C@H](CC(N)=O)NC(=O)[C@H](CC(C)C)NC(=O)[C@@H](NC(=O)[C@H](Cc1c[nH]c2ccccc12)NC(=O)CNC)[C@@H](C)O)C(=O)N[C@@H](CCCCN)C(N)=O`, the figures for the negative-log Ki (pKi) in series [2] and in series [3] were 8.89 and 7.84, respectively.

`CCCCCCCCCCCCCCCCCC(=O)NCCCC[C@H](NC(=O)[C@H](CCCCN)NC(=O)[C@H](CCCCN)NC(=O)[C@@H]1CCCN1C(=O)CNC(=O)[C@H](CC(C)C)NC(=O)[C@H](CC(C)C)NC(=O)[C@H](Cc1ccc(O)cc1)NC(=O)CNC(=O)[C@H](C)NC(=O)[C@H](CO)NC(=O)[C@H](CC(N)=O)NC(=O)[C@H](CC(C)C)NC(=O)[C@@H](NC(=O)[C@H](Cc1c[nH]c2ccccc12)NC(=O)CNC)[C@@H](C)O)C(=O)N[C@@H](CCCCN)C(N)=O`: the pKi in series [2] was 8.40; in series [3] it was 7.82.

`CCCCCCCCCCCC(=O)NCCCC[C@H](NC(=O)[C@H](CCCCN)NC(=O)[C@H](CCCCN)NC(=O)[C@@H]1CCCN1C(=O)CNC(=O)[C@H](CC(C)C)NC(=O)[C@H](CC(C)C)NC(=O)[C@H](Cc1ccc(O)cc1)NC(=O)CNC(=O)[C@H](C)NC(=O)[C@H](CO)NC(=O)[C@H](CC(N)=O)NC(=O)[C@H](CC(C)C)NC(=O)[C@@H](NC(=O)[C@H](Cc1c[nH]c2ccccc12)NC(=O)CNC)[C@@H](C)O)C(=O)N[C@@H](CCCCN)C(N)=O`: the pKi is 8.85 in series [2] and 7.79 in series [3].
